IC50 data for 19 molecules are collected here from ChEMBL document CHEMBL3286159, “Design, synthesis and molecular docking of amide and urea derivatives as Escherichia coli PDHc-E1 inhibitors” (Bioorg Med Chem, 2014).

The structures appear in SMILES notation. pIC50: −log10 of the molar value.

This experiment can be described thus: Inhibition of purified Escherichia coli PDHc-E1 using sodium pyruvate as substrate assessed as reduction of 2,6-DichloroPhenolindophenol after 3 mins by spectrophotometry. In short, it runs like this:
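E. coli PDHc-E1 expressed as MBP fusion from pMal-C2X in E. coli TB1 (IPTG 0.5 mM, 7 h, 25 °C) and purified by MBP affinity. Mix of 50 mM K3PO4 pH 7.2, 2.0 mM pyruvate, 0.8 mM 2,6-DCPIP, 7.1 µM enzyme and inhibitor preincubated 3 min at 37 °C. ThDP (0–200 µM) added to start. DCPIP reduction read at 600 nm. Initial rates fit to Hill equation for IC50.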
`Cc1ncc(CNC(=O)COc2ccccc2)c(N)n1`: the pIC50 was 4.34.

For the molecule `Cc1ncc(CNC(=O)COc2ccc(Cl)cc2Cl)c(N)n1`, the pIC50 is 5.02. The figure for `Cc1ncc(CNC(=O)COc2ccc(Cl)cc2)c(N)n1` is 4.89; for `Cc1ncc(CNC(=O)COc2ccc([N+](=O)[O-])cc2)c(N)n1` it is 5.45. For the molecule `Cc1ccc(OCC(=O)NCc2cnc(C)nc2N)cc1`, the pIC50 is 4.67.

`Cc1ncc(CNC(=O)COc2ccc(Br)cc2)c(N)n1`: the pIC50 is 4.95.

As to `COc1ccc(OCC(=O)NCc2cnc(C)nc2N)cc1`, the negative logarithm of the IC50 (pIC50) is 4.78. Regarding `Cc1ncc(CNC(=O)COc2ccccc2Br)c(N)n1`, the pIC50 was 4.22. Then `Cc1ncc(CNC(=O)COc2ccccc2Cl)c(N)n1`, with 4.78; and `Cc1ncc(CNC(=O)COc2ccc(F)cc2)c(N)n1`, with 4.76.

Consider `Cc1ncc(CNC(=O)COc2ccc(F)cc2Cl)c(N)n1`, for which the pIC50 is 5.12.

Take `Cc1ncc(CNC(=O)COc2ccc([N+](=O)[O-])cc2Cl)c(N)n1`: the pIC50 is 5.31. Then `Cc1ncc(CNC(=O)COc2ccc(Cl)cc2C)c(N)n1`, with 4.66; and `Cc1ncc(CNC(=O)COc2ccc(C#N)cc2)c(N)n1`, with 4.87; and `Cc1ncc(CNC(=O)NCOc2ccccc2)c(N)n1`, with 4.89. Then `Cc1ccc(OCNC(=O)NCc2cnc(C)nc2N)cc1`, with 5.03.

As for `COc1ccc(OCNC(=O)NCc2cnc(C)nc2N)cc1`, the negative-log IC50 (pIC50) was 5.20. Then `Cc1ncc(CNC(=O)NCOc2ccc(F)cc2)c(N)n1`, with 4.99; and `Cc1ncc(CNC(=O)NCOc2ccc(Cl)cc2)c(N)n1`, with 5.44.

One may read the pIC50 as the negative decadic logarithm of the IC50, by convention in mol/L.
